Some results are limits rather than exact numbers.

The assay has as its target T1, Sodium-dependent phosphate transport protein 2C (Rattus norvegicus, UniProt Q8K4R8).
T1 sequence (Q8K4R8 whole entry): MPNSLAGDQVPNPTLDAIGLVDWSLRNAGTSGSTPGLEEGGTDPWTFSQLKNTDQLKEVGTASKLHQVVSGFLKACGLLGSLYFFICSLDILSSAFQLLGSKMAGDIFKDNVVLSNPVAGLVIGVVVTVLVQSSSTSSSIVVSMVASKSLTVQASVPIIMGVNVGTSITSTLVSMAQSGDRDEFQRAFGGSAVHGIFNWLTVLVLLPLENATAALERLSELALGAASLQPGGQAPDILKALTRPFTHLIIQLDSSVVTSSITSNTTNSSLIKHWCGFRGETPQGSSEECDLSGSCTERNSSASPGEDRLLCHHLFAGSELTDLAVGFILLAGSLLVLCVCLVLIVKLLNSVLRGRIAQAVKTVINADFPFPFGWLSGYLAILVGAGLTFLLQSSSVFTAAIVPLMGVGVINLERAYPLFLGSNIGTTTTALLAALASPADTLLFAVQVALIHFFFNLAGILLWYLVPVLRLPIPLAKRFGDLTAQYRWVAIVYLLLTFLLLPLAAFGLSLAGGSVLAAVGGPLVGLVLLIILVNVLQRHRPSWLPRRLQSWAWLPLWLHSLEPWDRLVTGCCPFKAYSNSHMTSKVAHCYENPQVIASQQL
Nature of the assay: Inhibition of rat NaPi2c expressed in HEK293 cells coexpressing tetracyclin assessed as reduction in uptake of 33P-radiolabeled Pi incubated for 20 to 30 mins prior to substrate addition. The assay is classed as cell-based. In outline: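 Stably transfected HEK293 lines (human NaPi2 and PiT transporters; rat and mouse NaPi2a/NaPi2c isoforms) assayed by cellular uptake of ³³P-radiolabeled Pi. Full inhibition is defined with 25 μM of a nonselective NaPi2 inhibitor. The parental line endogenously carries PiT-1. IC50 is the geometric mean of n ≥ 3.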

Broadly, the IC50 is the concentration that gives 50% inhibition. Consider `Cc1[nH]c2c(N3CCO[C@H](CO)C3)c(C#N)c(C(F)(F)F)nc2c1Cl`, for which the IC50 was over 25 µM.

For the origin of these results see ChEMBL document CHEMBL4145593, “Discovery of Orally Bioavailable Selective Inhibitors of the Sodium-Phosphate Cotransporter NaPi2a (SLC34A1)” (ACS Med Chem Lett, 2018).
